Only some compounds are listed: those with a hit (about 2.6% of all), similar ones and a draw of the others.
SENP8 block-1: SENP8 protease inhibition; Q96LD8; purified SENP8, Z-RLRGG-aminoluciferin cleavage, luminescence; inhibition, % at 10 µM; hit rate 1.2% among 330,000; in the data active means inhibition above about 50%
Platelet DG rel: platelet dense granule release activity. human platelet-rich plasma, SFLLRN dense granule ATP release, luminescence. inhibition, %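 (compounds screened at 7.5 µM in platelet-rich plasma)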. hit rate 0.22% among 300,000. AID 1663;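 active means mean replicate score, as percent of positive control, at or above 50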
SENP6 inh: blocks the human protease SENP6. Q9GZR1. Recombinant SENP6 catalytic domain, aminoluciferin luminescence. inhibition, % at 10 µM. hit rate 1.8% among 330,000;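 active means inhibition above about 50% at the single tested dose, limit read from the data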;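 further: plate controls were DMSO wells with enzyme for no effect and DMSO wells lacking enzyme for full effect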
SENP7 inh: inhibitors of human SENP7 protease | inhibition, % at 5 µM | Q9BQF6 | AID 434973 | recombinant SENP7, Z-RLRGG-aminoluciferin luminescence, 40 min | hit rate 1.5% among 330,000;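 active means inhibition above about 50% at the single test dose, limit read from the data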;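 further: plate controls were DMSO with enzyme for no effect and no enzyme buffer wells for full effect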
Target sequence (Q9BQF6 706-1050 limits assumed): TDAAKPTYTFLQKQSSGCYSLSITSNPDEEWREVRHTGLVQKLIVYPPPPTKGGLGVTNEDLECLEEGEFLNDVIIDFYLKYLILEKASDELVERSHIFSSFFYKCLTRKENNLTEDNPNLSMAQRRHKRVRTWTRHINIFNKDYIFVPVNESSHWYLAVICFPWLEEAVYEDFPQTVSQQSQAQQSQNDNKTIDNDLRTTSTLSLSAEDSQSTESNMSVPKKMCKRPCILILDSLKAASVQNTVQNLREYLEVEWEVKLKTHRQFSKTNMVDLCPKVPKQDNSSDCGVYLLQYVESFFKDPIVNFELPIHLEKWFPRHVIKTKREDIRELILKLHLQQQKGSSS
SENP1 FRET inh: blocks the human SENP1 SUMO protease catalytic domain. Q9P0U3. recombinant SENP1 catalytic domain, CyPet-SUMO1-YPet FRET cleavage. inhibition, % at 10 µM. hit rate 0.21% among 360,000. AID 624204;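 active means inhibition at least 30% at 10 µM, raw YFP signal under a set limit, fluorescence ratio 0.5 to 1.5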;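 further: 0% = enzyme with DMSO and 100% = no enzyme wells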
Target sequence (Q9P0U3 419-644 limits assumed): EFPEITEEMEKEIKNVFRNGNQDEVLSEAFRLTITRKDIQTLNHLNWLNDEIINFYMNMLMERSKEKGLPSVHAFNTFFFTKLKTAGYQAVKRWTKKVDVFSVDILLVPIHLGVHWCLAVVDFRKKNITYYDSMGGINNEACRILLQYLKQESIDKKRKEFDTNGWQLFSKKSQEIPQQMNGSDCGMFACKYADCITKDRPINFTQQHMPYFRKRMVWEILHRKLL
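Assay system – human recombinant His6-tagged SENP1 catalytic domain enzyme · Input – SENP1 enzyme, 20 pM final · Buffer or medium – Tris pH 8 buffer plus EDTA, NaCl, BME, BSA, NP40, catalase · Schedule – 50 min reaction at room temperature · Technique – FRET read of cyan and yellow fluorescence · Control set – no-enzyme wells low, DMSO-plus-enzyme wells high control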
SENP8 block-2: blocks human SENP8 cleavage of Nedd8 substrate; Q96LD8; recombinant SENP8, Nedd8 substrate fluorescence; inhibition, % at 20 µM; hit rate 0.64% among 360,000; AID 602440; in the data active means inhibition mostly above about 40%, no sharp cut-off; inactive means mostly below about 27%
SENP8 confirm: human SENP8 inhibition, confirmed | shares compounds with SENP7 inh | inhibition, % at 12.5 µM | Recombinant SENP8, Z-RLRGG-aminoluciferin luminescence, 60 min | hit rate 40% among 6,200;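 active means mean inhibition across replicates above about 50%, limit read from the data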
SENP6 conf: human SENP6 inhibition, confirmed. inhibition, % at 12.5 µM. recombinant SENP6, Z-RLRGG-aminoluciferin luminescence. hit rate 58% among 6,200. shares compounds with SENP7 inh
SENP7 conf: human SENP7 inhibition, confirmed; shares compounds with SENP7 inh; recombinant SENP7, Z-RLRGG-aminoluciferin luminescence, 40 min; inhibition, % at 12.5 µM; hit rate 69% among 6,200; AID 488917
Casp3 select: inhibits human caspase-3 in SENP selectivity test; hit rate 60% among 6,200; AID 488918; shares compounds with SENP7 inh; inhibition, % at 12.5 µM; purified caspase-3, Z-DEVD-aminoluciferin luminescence, 60 min;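 active means mean inhibition above about 50%, limit read from the data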;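 further: plate controls were enzyme with DMSO for no effect and wells without caspase-3 for full effect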
Target sequence (P42574 28-227 limits assumed): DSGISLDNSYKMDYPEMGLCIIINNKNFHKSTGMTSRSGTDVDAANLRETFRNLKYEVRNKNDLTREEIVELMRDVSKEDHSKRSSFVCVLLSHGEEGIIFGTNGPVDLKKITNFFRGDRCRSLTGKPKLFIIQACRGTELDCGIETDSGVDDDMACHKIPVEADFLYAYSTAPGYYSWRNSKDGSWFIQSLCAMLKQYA
SENP luc ctr: counter-screen for SENP inhibitors: luminescence interference; shares compounds with SENP7 inh; hit rate 39% among 6,200; AID 488919; inhibition, % at 12.5 µM; Pre-incubated SENP8/Z-RLRGG-aminoluciferin, luciferase luminescence interference;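 active means mean inhibition above about 50% when retested at one dose, limit read from the data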;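 further: plate controls were DMSO wells with completed reaction for no effect and substrate without enzyme for full effect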
Numbers without * were called inactive; x = no result given.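 How the source made its calls, unless noted: active means mean inhibition above about 50% in the one-dose retest (limit read from the data); inactive means the rest.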

SMILES | SENP8 block-1 | Platelet DG rel | SENP6 inh | SENP7 inh | SENP1 FRET inh | SENP8 block-2 | SENP8 confirm | SENP6 conf | SENP7 conf | Casp3 select | SENP luc ctr
CSC[C@H](NC(=O)COc1cc2c(c3oc(=O)cc(C)c13)CCC(C)(C)O2)C(=O)O | 3.0 | -2.3 | -10.2 | -1.2 | 2.9 | -273.7 | x | x | x | x | x
O=C(COc1ccccc1)Nc1cccc(-c2ccc(N3CCOCC3)nn2)c1 | 28.6 | 12.4 | 61.1* | 53.2* | 1.0 | -22.0 | -26.0 | 28.4 | 76.0* | 65.9* | -7.1
Cc1cc(NC(=O)c2ccco2)sc1C | 67.7* | x | 82.7* | 76.2* | 0.9 | -7.5 | 5.9 | 60.3* | 86.0* | 80.9* | 67.0*
CCOC(=O)c1ccc(-n2c(CN3CCOCC3)nc3ccc([N+](=O)[O-])cc3c2=O)cc1 | 10.0 | -5.2 | -7.9 | 4.7 | 0.2 | 34.6 | x | x | x | x | x
Fc1ccccc1Nc1nc2ccccc2o1 | 93.7* | 58.0* | 98.9* | 96.6* | 1.2 | 19.8 | 96.6* | 98.5* | 101.9* | 97.2* | 96.2*
NC(=O)c1cnn(-c2cc(Oc3ccccc3)ncn2)c1N | -3.7 | 2.9 | -3.7 | 2.8 | 2.9 | 5.5 | x | x | x | x | x
O=C1c2ccccc2C(=O)C1(CO)c1ccccc1 | 30.6 | 1.1 | 56.1* | 14.8 | 0.7 | 18.1 | 38.4 | 50.4* | 82.0* | 77.4* | 48.1
O=C(N/N=C/c1ccncc1)c1cccs1 | -14.1 | -0.2 | 9.2 | 2.3 | 2.0 | 8.9 | x | x | x | x | x
COc1ccccc1CNC(=O)c1cccc(NC(=O)c2ccccc2)c1 | -2.2 | 5.9 | 93.5* | 4.5 | 0.9 | 16.8 | -6.0 | -10.7 | 2.7 | 1.1 | 1.6
COc1ccccc1C(=O)O/N=C(\N)c1ccccn1 | 37.9 | 2.7 | 52.5* | 8.7 | 4.4 | 15.1 | 41.2 | 29.6 | 57.9* | 74.5* | 54.4*
C=CCc1ccc(OCCCN2CCCC(C)C2)c(OC)c1 (stereo not given) | -0.9 | -2.5 | -19.5 | -2.6 | -0.4 | 24.8 | x | x | x | x | x
O=C(Cc1cccs1)Nc1ccc(-c2nc3ccccc3[nH]2)cc1 | 17.1 | 12.2 | 59.0* | 84.5* | 2.9 | -399.2 | 14.9 | 18.1 | 86.9* | 67.5* | 31.6
COc1ccccc1Nc1nnc(SCC2CCCCO2)s1 (stereo not given) | 87.9* | 17.0 | 91.4* | 90.0* | -0.2 | 11.7 | 91.3* | 91.3* | 99.9* | 93.6* | 90.8*
Cc1ccc(NC(CC(=O)c2ccccc2)C(=O)O)cc1Cl (stereo not given) | 73.7* | 11.1 | -7.9 | 65.1* | -13.3 | -33.5 | -11.5 | 8.1 | 17.7 | 35.5 | 18.8
S=C(c1ccc(OCc2ccccc2)cc1)N1CCCC1 | 46.9 | 4.3 | 59.7* | 61.2* | 1.2 | 16.2 | 41.5 | 36.7 | 54.8* | 26.6 | 26.4
C/C(=N\NC(=O)c1n[nH]c2c1CCC2)c1ccco1 | 55.2* | 30.6 | 69.4* | 59.5* | 1.4 | 8.8 | 11.7 | 67.8* | 90.9* | 90.9* | 65.0*
CCOc1cccc(CN2CCCC(C(=O)c3cc(Cl)ccc3OC)C2)c1O (stereo not given) | 7.3 | 1.8 | 1.1 | 4.4 | 3.2 | 8.1 | x | x | x | x | x
Cc1ccccc1-c1nc2ccccc2c(=O)o1 | x | x | x | x | 0.8 | -29.7 | x | x | x | x | x
Cc1ccc(/C=C/c2ccc3cccc(O)c3n2)s1 | 8.0 | -7.1 | 10.4 | 3.9 | -11.1 | -40.6 | x | x | x | x | x
COc1ccc2c(c1)CCc1c(C(=O)NCC(C)C)noc1-2 | 29.1 | -3.9 | 70.5* | 51.4* | 1.1 | 13.8 | 25.4 | 43.6 | 80.7* | 56.8* | 17.5
O=c1oc2ccccc2n1CCn1c2ccccc2c2nc3ccccc3nc21 | -6.1 | 31.9 | -30.2 | -11.8 | -26.6 | -371.8 | x | x | x | x | x
ClC(=C\c1ccccc1)/C=N/N1CCN(c2ccccn2)CC1 | -13.0 | -8.3 | 26.2 | 54.2* | 2.2 | 7.9 | 5.0 | 6.5 | 17.0 | 30.6 | 5.0
CCOC(=O)c1c(NC(=O)COC(=O)c2ccc([N+](=O)[O-])cc2)sc(C(=O)N(C)C)c1C | -9.5 | 0.1 | -4.6 | -4.5 | 3.3 | 9.4 | x | x | x | x | x
COc1ccccc1CNC(=O)C1CC(c2cccc([N+](=O)[O-])c2)=NO1 (stereo not given) | -6.0 | -2.5 | -0.1 | -2.2 | 1.6 | 17.4 | x | x | x | x | x
COc1cc2cccc(OC)c(=O)c2c(O)c1OC | 6.3 | -2.5 | 14.0 | 1.0 | -0.3 | 5.0 | x | x | x | x | x
SMILES | SENP8 block-1 | Platelet DG rel | SENP6 inh | SENP7 inh | SENP1 FRET inh | SENP8 block-2 | SENP8 confirm | SENP6 conf | SENP7 conf | Casp3 select | SENP luc ctr
COc1ccc(C2C(=O)c3ccccc3C2=O)cc1 | 62.3* | 8.1 | 56.9* | 12.1 | -0.8 | -19.0 | -7.7 | 66.7* | 90.6* | 84.4* | 62.3*
Cc1c(NC(=O)c2ccccc2NC(=O)c2ccccc2)cccc1C(=O)O | -12.5 | 3.7 | -26.1 | -4.7 | 2.0 | 9.4 | x | x | x | x | x
Cc1nn(Cc2c(Cl)cccc2Cl)c(Cl)c1/C=C/C(=O)OCC(=O)NCC(F)(F)F | -2.6 | 5.6 | 5.8 | 5.6 | 3.1 | 7.4 | x | x | x | x | x
O=c1[nH]c2ccccc2nc1/C=C/c1ccc(F)cc1 | 58.5* | 1.5 | 64.4* | 54.8* | -24.6 | -398.6 | 25.7 | 26.1 | 22.8 | 19.0 | 10.0
C=CC(=O)Oc1ccc(N2Cc3ccccc3C2=O)cc1 | 17.4 | 11.6 | 10.7 | -1.5 | 3.3 | 0.6 | x | x | x | x | x
COc1ccc(C(=O)Nc2nc3ccccc3[nH]2)cc1 | 92.6* | -2.6 | 96.7* | 97.3* | -0.8 | 1.9 | 7.5 | 95.1* | 101.2* | 96.1* | 59.6*
O=c1cc(-c2ccccc2)oc2ccc3ccccc3c12 | x | x | x | x | 1.9 | 6.9 | x | x | x | x | x
COc1ccc(-c2csc(NC(=O)c3ccccc3F)c2C(=O)O)cc1 | 60.4* | 3.4 | 67.7* | 18.1 | 1.9 | -43.3 | 13.9 | 73.1* | 89.6* | 74.8* | 75.5*
COc1ccc2nc(NC(=O)Nc3ccccc3OC)sc2c1 | 44.0 | 5.2 | 80.5* | 92.8* | -1.4 | 8.5 | -7.8 | -7.0 | 7.1 | 63.9* | -2.7
CN1/C(=C\C(=O)c2cccs2)Sc2ccccc21 | 81.7* | -5.1 | 85.7* | -4.1 | -16.1 | -497.3 | 90.6* | 89.9* | 100.1* | 92.1* | 91.7*
Cc1cc(C(=O)N/N=C/c2ccccc2)c(C)o1 | 34.4 | 3.6 | 47.2 | 73.6* | 1.0 | 20.7 | 59.3* | 57.3* | 84.8* | 83.2* | 60.4*
CCOc1ccc(CCNC(=O)c2cc3c(C)nccc3[nH]c2=O)cc1OCC | 4.5 | 1.8 | -9.6 | -2.3 | 1.3 | 10.3 | x | x | x | x | x

From PubChem BioAssay
